Values after ≈ are worked out from the molar mass of the structure shown.
Assays:
[1] = tested on: cytokine (TNF-α) production in human leukemia cell line (THP-1); experiment: Cytokine; format: cell-based; conditions: THP-1 cells, LPS 50 ng/mL, 240 min; for inhibition of cytokine (TNF-α) production: test concentration not given
Outline: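 THP-1 cells grown in RPMI-1640 with 50 µM mercaptoethanol, 1 mM sodium pyruvate, 10% FBS, 5.5 mM glucose, 2 mM L-glutamine and 10 mM HEPES, then plated at 70% confluency. Cells differentiated to macrophage-like cells with PMA 20 ng/mL for 24 h (37 °C, 5% CO2). E. coli LPS B added with test compound for 240 min. Supernatant TNF-α measured by human DuoSet ELISA.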

T-cell proliferation = experiment: T-cells proliferation assay; format: cell-based, human; conditions: for IC50: Homo sapiens, T-cell, 48 h, read-out: IC50 against T-cell proliferation
Outline: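 PBMCs came from heparinized healthy human blood. Blood was diluted 1:1 with RPMI-1640, layered on LSM and spun at 400 g for 20 min at 25 °C. The buffy layer was washed at 4 °C and resuspended in RPMI with 5% FBS. Cells were activated with PHA-L, given test compound at several concentrations in triplicate, and incubated 2 days at 37 °C, 5% CO2. Alamar Blue (one-tenth volume) was added for 4 h; absorbance read at 570 and 600 nm.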

[2] = human T-lymphocytes, phytohemagglutinin-L 7.5 μg/mL, 2 days

Row | Compound | inhibition of cytokine (TNF-α) production [1] | activity against T-cell proliferation (in words) (T-cell proliferation; [2]) | also measured
1 | 17β-Hydroxy-1-methyl-3-oxo-5α-androst-1-en [Compound 8] | 69.7 ± 1.4% |  | IC50 against T-cell proliferation (T-cell proliferation; [2]): 21.1 ± 0.04 µg/mL
2 | CC(=O)O[C@H]1CC[C@H]2[C@@H]3CC[C@H]4CC(=O)C=C(C)[C@]4(C)[C@H]3CC[C@]12C [Compound 1, Metenolone acetate, reference compound] | 62.5 ± 4.4% | inactive | 
3 | CC(=O)OC1CC[C@H]2[C@@H]3C[C@H](O)[C@H]4CC(=O)C=C(C)[C@]4(C)[C@H]3CC[C@]12C (stereo partly drawn) [Compound 2, 6α-Hydroxy-1-methyl-3-oxo-5α-androst-1-en-17-yl acetate] | 73.4 ± 0.6% |  | IC50 (T-cell proliferation): 68.9 ± 0.02 µg/mL
4 | CC(=O)OC1CC[C@H]2[C@@H]3[C@@H](O)C[C@H]4CC(=O)C=C(C)[C@]4(C)[C@H]3CC[C@]12C (stereo partly drawn) [Compound 4, 7β-Hydroxy-1-methyl-3-oxo-5α-androst-1-en-17-yl acetate] | 33.5 ± 6.6% | inactive | 
5 | CC(=O)OC1C[C@@H](O)[C@H]2[C@@H]3CC[C@H]4CC(=O)C=C(C)[C@]4(C)[C@H]3CC[C@]12C (stereo partly drawn) [Compound 6, 15β-Hydroxy-1-methyl-3-oxo-5α-androst-1-en-17-yl acetate] | 37.8 ± 1.1% | inactive | 
6 | CC1=CC(=O)C=C2CC[C@@H]3[C@H](CC[C@]4(C)[C@@H](O)CC[C@@H]34)[C@@]12C [Compound 7, 17β-Hydroxy-1-methyl-3-oxoandrosta-1,4-dien] | 46.6 ± 5.2% | inactive | 
7 | CC1=CC(=O)C[C@H]2CC[C@H]3[C@@H]4CC[C@H](O)[C@@]4(C)CC[C@@H]3[C@@]12C [Compound 9, 17β-Hydroxy-1-methyl-3-oxo-5β-androst-1-en] |  |  | activity against cytokine (TNF-α) production (in words) [1]: inactive
8 | CC1=CC(=O)C[C@H]2CC[C@@H]3[C@H](CC[C@]4(C)C(=O)CC[C@@H]34)[C@@]12C [Compound 10, 1-Methyl-5β-androst-1-en-3,17-dione] | 73.2 ± 0.3% |  | 
9 | CC1=CC(=O)C=C2CC[C@@H]3[C@H](C[C@@H](O)[C@]4(C)[C@@H](O)CC[C@@H]34)[C@@]12C [Compound 11, 12β,17β-Dihydroxy-1-methyl-3-oxoandrosta-1,4-dien] | 60.1 ± 3.3% |  | 
10 | C[C@H]1CC(=O)C[C@@H]2CC[C@H]3[C@@H]4CC[C@H](O)[C@@]4(C)CC[C@@H]3[C@]21C [Compound 13, 17β-Hydroxy-1α-methyl-5α-androstan-3-one] |  |  | activity against cytokine (TNF-α) production (in words) [1]: inactive
11 | CC1=CC(=O)C[C@@H]2C[C@H](O)[C@H]3[C@@H]4[C@H](O)C[C@H](O)[C@@]4(C)CC[C@@H]3[C@@]12C [Compound 14, 7β,15β,17β-trihydroxy-1-methyl-3-oxo-5α-androst-1-en] | 52.9 ± 2.4% |  | 
12 | C[C@]12C=CC(=O)C=C1CC[C@@H]1[C@@H]2[C@@H](O)C[C@@]2(C)[C@H]1CC[C@]2(O)C(=O)CO [prednisolone, reference compound] |  |  | IC50 (T-cell proliferation): 3.51 ± 0.03 µg/mL (≈ 9.74 µM)

From publication PMC7076145 (Journal of Advanced Research, 2020)
